Compound activity (PubChem BioAssay)
Only some compounds are listed: those with a hit (about 3.8% of all), similar ones and a draw of the others.
V-ATPase pH: yeast V-ATPase proton transport regulation by pHLuorin; S. cerevisiae, pHLuorin cytosolic pH fluorescence; response, % at 10 µM; 0.37% of 350,000 active; in the data active = response mostly above about 7.3%, no sharp cut-off; inactive = mostly below about 5.4%; note: actives read high
Exocytosis inh: lytic granule exocytosis inhibition; TALL-104 LAMP-1 surface exposure, flow cytometry; cells stimulated with thapsigargin and PMA; inhibition, % at 10 µM; 0.66% of 360,000 active; AID 651702;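 active = inhibition above about 55%, limit read from the data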
MPTP block: inhibitors of mitochondrial permeability transition pore; 1.4% of 360,000 active; inhibition, % at 10 µM; isolated mouse mitochondria, Ca2+ swelling absorbance, 30 min; AID 602449;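 active = inhibition of 50% or more, scaled per plate between neutral and stimulator controls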;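 note: 0% = DMSO wells given calcium and 100% = 1 mM EGTA wells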
Beta2AR agonist: activates human beta-2 adrenergic receptor causing internalization | P07550 | response, % (concentration not given with the values) | Am2.2-beta2AR cells, FAP receptor internalization, flow cytometry | 0.43% of 340,000 active;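 active = response above a set limit, near 3 SD of response in nonfluorescent compounds, cut at about 42% in these data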
Target sequence (P07550 whole entry, looked up): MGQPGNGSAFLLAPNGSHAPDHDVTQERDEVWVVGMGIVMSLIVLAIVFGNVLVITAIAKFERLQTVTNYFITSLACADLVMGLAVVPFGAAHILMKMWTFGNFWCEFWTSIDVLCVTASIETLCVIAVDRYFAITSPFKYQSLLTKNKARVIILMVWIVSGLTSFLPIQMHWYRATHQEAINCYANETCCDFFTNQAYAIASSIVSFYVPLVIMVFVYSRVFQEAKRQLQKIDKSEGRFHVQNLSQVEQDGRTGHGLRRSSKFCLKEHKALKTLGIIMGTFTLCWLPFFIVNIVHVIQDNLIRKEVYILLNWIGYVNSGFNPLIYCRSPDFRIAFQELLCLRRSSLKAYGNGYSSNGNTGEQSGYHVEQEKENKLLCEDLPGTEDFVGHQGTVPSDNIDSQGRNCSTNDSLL
T cell HTS: T cell immune modulators affecting CD8 T cell-vesicle binding. 0.068% of 330,000 active. response (vesicle binding), % at 7 µM. 2C CD8+ T cell-vesicle binding, flow cytometry; hits give low values;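 active = response, share of CD8 T cells binding vesicles, and their 90th percentile fluorescence all below set limits, cut at about 80% in these data, passing the limit was not always enough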;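 note: values below 100% mean blocked vesicle binding to the CD8+ T cells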
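Read-out – percent CD8+ FL2 mean versus row control · System – murine 2C transgenic CD8+ T lymphocytes · Times – 1.5 h cell–vesicle binding at 37 °C, then 20 min icy labelling · Control set – naked vesicles low, QL9 vesicles with vehicle high · Detection – cytometric PE anti-B7-1 and Alexa647 anti-CD8 signals after 1% paraformaldehyde fixation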
rCAG binder: r(CAG) repeat RNA binding. 1.3% of 370,000 active. inhibition, % at 3 µM. AID 651821. TO-PRO-1 dye displacement fluorescence;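 active = inhibition above the plate cutoff, the mean of all test compounds on that plate plus 3 SD, cut at about 35% in these data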;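 note: 0% = DMSO alone and 100% = 100 µM mitoxantrone as full dye displacement; higher means more dye released from RNA so lower well fluorescence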
Rh123 counter: Rhodamine 123 counter-screen of mitochondrial pore hits; isolated mitochondria, membrane potential, Rhodamine 123 fluorescence; AID 624504; inhibition, % at 10 µM; shares compounds with MPTP block; 78% of 5,000 active; in the data active = inhibition above about 22%;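 note: 0% = DMSO vehicle and 100% = positive control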
MPTP abs DR: dose response confirmation of mitochondrial permeability transition pore inhibitors | shares compounds with MPTP block | isolated mitochondria swelling, absorbance | IC50, µM | 58% of 780 active | AID 651561; in the data active = IC50 below about 20 µM
MPTP counter DR: MPTP inhibitor counter-screen activity, dose response; IC50, µM; 49% of 780 active; isolated mitochondria counterscreen, fluorescence read-out; shares compounds with MPTP block; in the data active = IC50 below about 80 µM
Numbers without * were called inactive; i = inactive; x = not tested or not shown.

SMILES	V-ATPase pH	Exocytosis inh	MPTP block	Beta2AR agonist	T cell HTS	rCAG binder	Rh123 counter	others
Cc1ccc(NC(=S)NC(NC(=O)c2ccccc2)C(Cl)(Cl)Cl)c(C)c1 (stereo not drawn)	5	14	73*	29	299	7	81*
Cc1ccc(/C(=N/Nc2nc3ccccc3s2)C2=C(O)c3ccccc3C2=O)cc1	2	-3	90*	1	163	26	71*
CCOC(=O)COc1ccc(S(=O)(=O)NCc2ccco2)cc1	-6	0	-2	13	545	1	x
O=C(CCN1C(=O)S/C(=C\c2cccs2)C1=O)Nc1nccs1	0	0	2	6	259	1	x
CCn1c(=O)n(CC(=O)N2CCC(C)CC2)c(=O)c2ccccc21	x	x	x	x	x	0	x
O=C(CSc1nnc(SCc2cccc3ccccc23)s1)Nc1ccccc1-c1ccccc1	x	x	x	x	x	6	x
COC(=O)C1CN(Cc2ccc(OC)cc2)CCS(=O)(=O)N1Cc1ccc(Cl)cc1 (stereo not drawn)	x	x	x	x	x	8	x
C[C@H]1[C@@H](c2ccccc2)Oc2c(Cl)cccc2S(=O)(=O)N1C	x	x	x	x	x	2	x
C=CCN1C(=O)[C@@H](CC(=O)NCCCN2CCCC2=O)[C@]2(C(=O)OC)CCCCC=C12	x	x	x	x	x	2	x
CCOC(=O)CNc1nnc(SCC(=O)OCC)[nH]c1=O	9	1	58*	0	399	6	-4	MPTP abs DR=>100;MPTP counter DR=>80
CCC(C)[C@H]1CN=C(N)N1CCc1cccc2ccccc12 (stereo partly drawn)	-2	8	90*	0	512	15	0	MPTP abs DR=6.5*;MPTP counter DR=30*
COc1ccc(-c2n[nH]c(C(F)(F)F)c2-c2cc3ccccc3o2)c(O)c1	-3	9	55*	-1	24	20	60*
FC(F)Oc1ccccc1NC(=S)Nc1cccnc1	1	8	2	-4	143	1	x
NC(=S)NN=C1c2cc(Cl)ccc2-c2c1cc(Cl)cc2[N+](=O)[O-]	1	9	93*	20	x	x	74*
COCCCNC(=O)C[C@@H]1C(=O)N(CCc2ccc(Cl)cc2)C2=CCCCC[C@]21C(=O)OC	x	x	x	x	x	6	x
O=C(Nc1ccc(Cl)c(Cl)c1)C1CC(=O)N(c2ccc(Br)cc2)C1 (stereo not drawn)	2	7	63*	1	424	4	87*
Cc1ccc(O)c(C(=O)CC(=O)c2ccc(Cl)cc2)c1	-3	-17	-1	15	x	9	x
COc1ccc(-c2nc3ccc(C)cn3c2NCc2ccccc2)cc1SC1CCCCC1	-15	65*	98*	29	161	x	95*
COC(=O)[C@]12C[C@H](CC(=O)NCc3cccs3)C(=O)N(CCC3=CCCCC3)C1=C[C@H](C1CCCC1)O[C@@H]2C	x	x	x	x	x	2	x
O=C(CSc1ncnc2c1oc1ccccc12)Nc1nc2ccccc2s1	-2	-1	3	-5	i	4	x
COc1ccc(C(=O)N(C)CC2CCN(CCc3cccc(C(F)(F)F)c3)CC2)cc1C	4	-2	53*	29	247	-10	-3	MPTP abs DR=12*;MPTP counter DR=42*
Cc1nc2ccc(NC(=O)c3cc(S(=O)(=O)N(C)c4ccccc4)ccc3Cl)cc2s1	-1	0	107*	-5	396	12	84*
O=C(CCCN1CCOC(c2ccccc2)C1)c1ccc(F)cc1 (stereo not drawn)	-1	0	-1	8	225	-7	x
CC1CCC(C(C)C)C(OCC(O)CNC(C)c2ccccc2)C1 (stereo not drawn)	3	24	77*	18	237	-2	25*
CCN(CC)C(=O)[C@H]1C[C@@H]2[C@H](C[C@@H](c3ccccc3)[C@H]1C)N(c1ccc(F)cc1)C(=O)N2CCCOc1ccccc1	x	x	x	x	x	5	x
SMILES	V-ATPase pH	Exocytosis inh	MPTP block	Beta2AR agonist	T cell HTS	rCAG binder	Rh123 counter	others
O=C(Nc1cc(Cl)cc(Cl)c1)C(c1ccccc1)N1CCCCC1 (stereo not drawn)	-2	2	83*	11	323	2	98*
Cc1ccc(S(=O)(=O)NCCC(=O)Nc2ccc(Cl)c(Cl)c2)cc1	3	2	90*	-3	347	3	87*
Cc1cc(NC(=O)Nc2ccc(F)c(Cl)c2)no1	1	-2	51*	0	i	6	85*
COC(=O)c1cccc(Cn2ccc3ccc(-c4ccc5ccn(C(=O)c6ccccc6OC)c5c4)cc32)c1	x	x	x	x	x	13	x
Cc1ccc(NC(=O)OC2CC3CC2[C@H]2CCCCN2[C@H]3C)cc1 (stereo partly drawn)	x	x	x	x	x	2	x
CCCCc1ccc(NC(=S)NCc2ccc(OC)cc2)cc1	21	0	57*	-17	281	-2	75*
C[C@H](NC(=O)C[C@@H]1C[C@@H]2c3cc(NC(=O)C4CCC4)ccc3O[C@@H]2[C@@H](CO)O1)c1ccccc1	x	x	x	x	x	3	x
O=C(NCc1ccc(Cl)cc1)OCCN1C(=O)CCC12CCC(c1ccccc1)CC2 (stereo not drawn)	x	x	x	x	x	1	x
Fc1ccc(NC(=S)Nc2ccccc2N2CCOCC2)cc1Cl	-4	1	100*	-3	250	1	98*
CC(=O)Cc1nsc(NC(=O)c2ccc(-c3cc(Cl)ccc3Cl)o2)n1	-1	4	31	-12	284	34	x
COc1ccccc1N1CCN(c2ncc(C(=O)N3CCN(c4cccc(Cl)c4)CC3)c3ccccc23)CC1	0	4	9	13	166	3	x
O=c1[nH]nc(Cc2ccc(-c3ccc(Cl)cc3)o2)c2ccccc12	-4	1	64*	5	325	2	20	MPTP abs DR=>100;MPTP counter DR=10*
COC(=O)c1ccc(S(=O)(=O)N2CCC(NC(=O)Cc3cccc(C)c3)CC2)cc1	x	x	x	x	x	3	x
CCn1nccc1C(=O)Nc1ccc(Cl)cn1	3	3	-2	-4	162	-1	x
COC(=O)c1c(NC(=O)/C=C/c2ccco2)sc2c1CCC2	-5	-6	0	2	454	6	x
CCOC(=O)CC[C@@H]1CC[C@]2(CCCN(Cc3ccc(Cl)cc3)C2)O1	x	x	x	x	x	2	x
CC(NC(=O)Nc1nnc(C(F)(F)F)s1)(C(F)(F)F)C(F)(F)F	4	3	94*	21	624	6	110*
Cc1ccc(C)c(NC(=O)C2C(c3ccccc3)C2(Cl)Cl)c1 (stereo not drawn)	-2	21	76*	9	617	-3	89*
COC(=O)CS(=O)(=O)c1nnc([C@H](Cc2ccccc2)NC(=O)OC(C)(C)C)o1	0	23	98*	16	144	4	1
COc1ccc(CNC(=O)c2cccc3c(-c4ccc(F)c(F)c4)coc23)cc1OC	x	6	88*	x	x	x	80*
N#C/C(=C\c1ccc(O)cc1)c1nc2ccccc2o1	-2	6	87*	-15	524	14	90*
